Results pooled from the literature.
Read-out: cell growth or viability

With `CC[C@@]1(OC(=O)[C@@H](N)C(C)C)C(=O)OCc2c1cc1n(c2=O)Cc2cc3cc4c(cc3nc2-1)OCO4` the IC50 was 0.087 µM (HepG2; MTT).
With `CCOC(=O)C1=C(N)N(c2ccc(C(=O)OCC)cc2)C(O)=C(C#N)C12C(=O)Nc1ccccc12` (stereo not shown) the viability was 26.3% (HepG2; MTT; 25 µM; 24 h).
For `N.N.[Cl][Pt][Cl]`, the IC50 was 64.4 µM (HEK-293T; XTT; 24 h).
`COc1cc(OC)c(/C=C/S(=O)(=O)Nc2ccc(OC)c(N)c2)c(OC)c1` gave an IC50 of 0.004 µM (RF1; trypan blue; 96 h).
For `N.N.[Cl][Pt][Cl]`, the IC50 was 40.1 µM (A-431; MTT; 24 h; dark).
For `CCCc1cc(=O)n2nc(NCc3c(F)cc(Cl)cc3F)c(C#N)c2[nH]1`, the IC50 was > 50 µM (HCC33; ATP luminescence; 72 h).
`N.N.[Cl][Pt][Cl]` gave an inhibition of 76.4% (Huh-7; MTT; 20 µM).
With `CC[C@@]1(OC(=O)[C@@H](N)CCCCN)C(=O)OCc2c1cc1n(c2=O)Cc2cc3cc4c(cc3nc2-1)OCO4` the IC50 was 0.035 µM (HepG2; MTT).
`CC1=C(O)C(=O)C=C2C1=CC=C1[C@@]2(C)CC[C@@]2(C)[C@@H]3C[C@](C)(C(=O)O)CC[C@]3(C)CC[C@]12C` gave an inhibition of 92% (HepG2; MTT; 20 µM).
`CC[C@@]1(O)C(=O)OCc2c1cc1n(c2=O)Cc2cc3cc4c(cc3nc2-1)OCO4` has an IC50 of 0.022 µM (HepG2; MTT; 72 h).
`[N-]=[N+]=[N-]` has an IC50 of > 100 µM (A-431; MTT; 3 h).
`CCC1(OC(=O)C(C)c2ccc3cc(OC)ccc3c2)C(=O)OCc2c1cc1n(c2=O)Cc2cc3cc4c(cc3nc2-1)OCO4` (stereo not shown) has an IC50 of 3.5 µM (HepG2; MTT).
For `N.N.O=C([O-])C1(C(=O)[O-])CCC1.[Pt+2]`, the IC50 was 27 µM (PNT2; MTT; 96 h).
